Experimental data as given in ChEMBL document CHEMBL1142459, “Design and synthesis of a novel series of pyranonaphthoquinones as topoisomerase II catalytic inhibitors” (J Med Chem, 2008).
The source made the active and inactive calls. The calls are words filed in the database; no cut-off is given here.

What was measured:
[1] = target: DNA topoisomerase 2-alpha (Homo sapiens) (UniProt P11388); experiment: Inhibition of human topoisomerase 2 alpha-mediated bacterial plasmid DNA relaxation assessed as pRYG negative supercoiled form added 100 uM after relaxation
[2] = target: DNA topoisomerase 2-alpha (Homo sapiens) (UniProt P11388); experiment: Inhibition of human topoisomerase 2 alpha-mediated bacterial plasmid DNA relaxation assessed as pRYG negative supercoiled form at 100 uM
Nucleic Acid = experiment: DNA intercalative activity assessed retardation in migration of negatively supercoiled small circular Escherichia coli pBSKS in agarose gel electrophoresis at 100 uM; format: nucleic-acid assay
Procedure, shortened: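 250 ng negatively supercoiled pBSKS incubated 10 min at 37 °C with compound at 100 µM in 1% (v/v) DMSO; ethidium bromide 1 µg/mL as intercalator control. Run on 1% agarose in 1× TBE without ethidium bromide at 0.5 V/cm (low field); retardation of migration scored.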

[3] = target: DNA topoisomerase 2-alpha (Homo sapiens) (UniProt P11388); experiment: Inhibition of human topoisomerase 2 alpha-mediated Crithidia fasciculate kDNA decatenation at 100 uM

Sequence of DNA topoisomerase 2-alpha (Homo sapiens) (P11388 whole entry): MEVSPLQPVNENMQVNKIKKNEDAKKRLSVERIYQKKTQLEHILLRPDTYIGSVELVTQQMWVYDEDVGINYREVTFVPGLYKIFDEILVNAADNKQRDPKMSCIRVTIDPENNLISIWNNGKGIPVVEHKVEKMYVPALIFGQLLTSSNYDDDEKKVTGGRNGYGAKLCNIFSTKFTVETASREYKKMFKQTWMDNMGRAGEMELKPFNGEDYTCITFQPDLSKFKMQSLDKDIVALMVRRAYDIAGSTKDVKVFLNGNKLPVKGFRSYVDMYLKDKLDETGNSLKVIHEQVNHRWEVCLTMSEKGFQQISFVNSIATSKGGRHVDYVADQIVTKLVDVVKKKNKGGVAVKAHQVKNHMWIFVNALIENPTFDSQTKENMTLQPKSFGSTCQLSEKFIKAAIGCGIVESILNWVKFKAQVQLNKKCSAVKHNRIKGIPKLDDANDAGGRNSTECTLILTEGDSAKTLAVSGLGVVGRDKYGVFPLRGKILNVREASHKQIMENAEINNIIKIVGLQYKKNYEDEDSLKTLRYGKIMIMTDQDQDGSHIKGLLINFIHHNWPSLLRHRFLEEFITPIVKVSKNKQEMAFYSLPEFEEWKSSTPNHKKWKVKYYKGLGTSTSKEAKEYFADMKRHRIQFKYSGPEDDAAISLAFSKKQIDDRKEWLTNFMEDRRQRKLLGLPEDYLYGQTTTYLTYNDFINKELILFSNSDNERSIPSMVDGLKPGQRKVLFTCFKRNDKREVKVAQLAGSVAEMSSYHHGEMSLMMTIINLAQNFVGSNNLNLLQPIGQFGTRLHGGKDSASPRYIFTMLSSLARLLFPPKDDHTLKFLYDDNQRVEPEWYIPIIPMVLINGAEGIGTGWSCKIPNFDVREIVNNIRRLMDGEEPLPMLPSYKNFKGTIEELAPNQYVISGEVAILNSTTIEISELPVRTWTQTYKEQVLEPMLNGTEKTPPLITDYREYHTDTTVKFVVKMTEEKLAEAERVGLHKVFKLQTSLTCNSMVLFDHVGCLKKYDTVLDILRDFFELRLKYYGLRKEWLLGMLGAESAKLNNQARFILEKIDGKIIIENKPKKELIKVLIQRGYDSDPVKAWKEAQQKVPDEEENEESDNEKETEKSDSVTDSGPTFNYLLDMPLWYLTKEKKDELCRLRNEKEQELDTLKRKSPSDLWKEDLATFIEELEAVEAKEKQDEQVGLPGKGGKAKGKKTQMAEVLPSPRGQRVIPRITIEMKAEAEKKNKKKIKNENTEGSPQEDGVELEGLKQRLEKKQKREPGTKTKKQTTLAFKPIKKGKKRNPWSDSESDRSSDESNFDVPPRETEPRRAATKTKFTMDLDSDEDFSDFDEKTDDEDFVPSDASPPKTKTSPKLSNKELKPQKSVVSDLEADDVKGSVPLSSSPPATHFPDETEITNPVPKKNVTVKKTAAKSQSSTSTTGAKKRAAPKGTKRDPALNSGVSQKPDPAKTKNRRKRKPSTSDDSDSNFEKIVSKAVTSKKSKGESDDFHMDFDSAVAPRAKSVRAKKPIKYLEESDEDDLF

Cc1c2ccncc2c(C)c2c1[nH]c1ccccc12
Activity [1]: inactive
Activity [2]: Active
Activity (Nucleic Acid): Active

CC1(C)OC2=C(C(=O)C(=O)c3ccccc32)[C@@H]2c3c(ccc4ccccc34)OC[C@@H]21
Activity [3]: Active
Activity [1]: inactive
Activity [2]: Active
Activity (Nucleic Acid): inactive

COc1ccc2c(c1)OC[C@@H]1[C@H]2C2=C(OC1(C)C)C(=O)c1ccccc1C2=O
Activity [3]: Active
Activity [1]: inactive
Activity [2]: Active
Activity (Nucleic Acid): inactive

C[C@H]1CC[C@@H]2[C@@H]1C1=C(OC2(C)C)c2ccccc2C(=O)C1=O
Activity [3]: inactive
Activity [1]: inactive
Activity [2]: inactive
Activity (Nucleic Acid): inactive

CC[n+]1c(-c2ccccc2)c2cc(N)ccc2c2ccc(N)cc21
Activity (Nucleic Acid): Active

CC1(C)OC2=C(C(=O)c3ccccc3C2=O)[C@H]2c3c(ccc4ccccc34)OC[C@H]21
Activity [3]: inactive
Activity [1]: inactive
Activity [2]: inactive
Activity (Nucleic Acid): inactive

COc1cc([C@@H]2c3cc4c(cc3[C@@H](O[C@@H]3O[C@@H]5CO[C@@H](C)O[C@H]5[C@H](O)[C@H]3O)[C@H]3COC(=O)[C@H]23)OCO4)cc(OC)c1O
Activity [1]: Active
Activity [2]: inactive
Activity (Nucleic Acid): inactive

COc1ccc2c(c1)OC[C@H]1[C@@H]2C2=C(OC1(C)C)c1ccccc1C(=O)C2=O
Activity [3]: Active
Activity [1]: inactive
Activity [2]: Active
Activity (Nucleic Acid): inactive

C[C@@H]1CC[C@@H]2[C@@H](C1)C1=C(OC2(C)C)C(=O)c2ccccc2C1=O
Activity [3]: inactive
Activity [1]: inactive
Activity [2]: inactive
Activity (Nucleic Acid): inactive

CC1(C)OC2=C(C(=O)C(=O)c3ccccc32)[C@@H]2c3cc(Br)ccc3OC[C@@H]21
Activity [3]: Active
Activity [1]: inactive
Activity [2]: Active
Activity (Nucleic Acid): inactive

C[C@@H]1CC[C@H]2[C@H]1C1=C(OC2(C)C)C(=O)c2ccccc2C1=O
Activity [3]: inactive
Activity [1]: inactive
Activity [2]: inactive
Activity (Nucleic Acid): inactive

C[C@H]1CC[C@H]2[C@H](C1)C1=C(OC2(C)C)c2ccccc2C(=O)C1=O
Activity [3]: inactive
Activity [1]: inactive
Activity [2]: inactive
Activity (Nucleic Acid): inactive

CC1(C)OC2=C(C(=O)c3ccccc3C2=O)[C@H]2c3cc(Br)ccc3OC[C@H]21
Activity [3]: Active
Activity [1]: inactive
Activity [2]: Active
Activity (Nucleic Acid): inactive

CC1(C)OC2=C(C(=O)c3ccccc3C2=O)[C@H]2c3cc(Br)cc(Br)c3OC[C@H]21
Activity [3]: Active
Activity [1]: inactive
Activity [2]: Active
Activity (Nucleic Acid): inactive
